# Data: BindingDB's records for doi:10.1021/jm00151a016 (1986)
# Positions of bridges follow the written chain, without caps; N, C: chain ends. Non-standard residues stand in square brackets, D forms with d. Residues, ends and D or L forms follow the SMILES beside them. NMeA = CN[C@@H](C)C(=O)O; Sar = CNCC(=O)O
# Tests used:
# Vasopressin V2 receptor = Vasopressin V2 receptor (Bos taurus, UniProt P48044); assay: ChEBML_214690
# Excerpt: Binding affinity against plasma membrane from bovine kidney inner medulla using [3H]AVP as a radioligand
# [1] = target: Vasopressin V1a/V1b receptor (Rattus norvegicus, UniProt P30560+P48974); assay: Binding affinity against plasma membrane from rat liver using [3H]-AVP as a radioligand
# Vasopressin V1a/V1b receptor, sequence (P30560 whole entry): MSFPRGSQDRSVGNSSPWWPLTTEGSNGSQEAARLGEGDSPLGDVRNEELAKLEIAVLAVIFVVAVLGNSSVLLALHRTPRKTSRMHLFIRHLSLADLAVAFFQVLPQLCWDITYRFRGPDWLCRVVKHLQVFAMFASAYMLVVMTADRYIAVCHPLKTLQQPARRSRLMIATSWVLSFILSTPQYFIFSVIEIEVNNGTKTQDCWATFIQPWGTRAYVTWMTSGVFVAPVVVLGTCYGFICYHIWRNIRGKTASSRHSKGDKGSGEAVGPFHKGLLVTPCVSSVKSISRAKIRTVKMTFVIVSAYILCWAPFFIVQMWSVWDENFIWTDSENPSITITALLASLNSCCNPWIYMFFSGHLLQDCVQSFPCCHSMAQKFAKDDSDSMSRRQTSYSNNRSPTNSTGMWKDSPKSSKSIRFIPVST
# Vasopressin V1a/V1b receptor, sequence (P48974 whole entry): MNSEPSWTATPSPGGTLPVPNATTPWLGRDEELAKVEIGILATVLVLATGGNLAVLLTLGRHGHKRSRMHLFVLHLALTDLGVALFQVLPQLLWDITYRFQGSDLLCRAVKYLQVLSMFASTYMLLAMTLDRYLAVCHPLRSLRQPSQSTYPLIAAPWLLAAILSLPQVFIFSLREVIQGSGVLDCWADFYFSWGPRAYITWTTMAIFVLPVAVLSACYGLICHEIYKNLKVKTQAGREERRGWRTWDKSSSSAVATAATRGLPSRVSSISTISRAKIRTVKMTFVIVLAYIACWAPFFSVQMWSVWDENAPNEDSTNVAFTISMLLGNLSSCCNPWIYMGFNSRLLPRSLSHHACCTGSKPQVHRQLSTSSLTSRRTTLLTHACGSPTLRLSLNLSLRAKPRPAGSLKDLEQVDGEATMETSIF
# Method in brief: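 Competition binding with [3H]AVP to plasma membranes, 30 min incubation; for rat liver membranes the standard medium included bacitracin (1 mg/mL). Apparent KD and slope factor b from weighted nonlinear least-squares fit of displacement curves to logistic curves; [3H]AVP parameters from direct binding. Mean ±SE of two experiments.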
# Vasopressin V2 receptor, sequence (P48044 whole entry): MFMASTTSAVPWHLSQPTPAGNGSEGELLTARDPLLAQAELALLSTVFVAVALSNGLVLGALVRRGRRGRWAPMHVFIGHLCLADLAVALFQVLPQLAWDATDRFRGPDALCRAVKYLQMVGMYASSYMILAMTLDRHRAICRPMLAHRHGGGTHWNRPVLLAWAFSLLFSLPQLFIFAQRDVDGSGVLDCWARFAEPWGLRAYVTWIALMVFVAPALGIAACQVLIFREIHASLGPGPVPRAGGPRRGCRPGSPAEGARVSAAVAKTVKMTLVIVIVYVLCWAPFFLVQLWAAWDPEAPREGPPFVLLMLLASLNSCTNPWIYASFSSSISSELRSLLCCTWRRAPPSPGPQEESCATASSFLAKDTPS
Compound,Kd (Vasopressin V2 receptor),Kd [1]
CC(C)[C@@H]1NC(=O)[C@H](Cc2ccccc2)NC(=O)[C@H](Cc2ccc(O)cc2)NC(=O)[C@@H](N)CSSC[C@@H](C(=O)N(C)CC(=O)N[C@@H](CCCNC(=N)N)C(=O)NCC(N)=O)NC(=O)[C@H](CC(N)=O)NC1=O (H-CYFVNC[Sar]RG-NH2; disulfide 1-6),9.4 nM,110 nM
CC(C)[C@H]1NC(=O)[C@H](Cc2ccccc2)NC(=O)[C@@H](Cc2ccc(O)cc2)NC(=O)CCSSC[C@@H](C(=O)N(C)[C@@H](C)C(=O)N[C@@H](CCCN=C(N)N)C(=O)NCC(N)=O)NC(=O)[C@H](CC(N)=O)NC1=O,9.4 nM,
C[C@@H](C(=O)N[C@@H](CCCN=C(N)N)C(=O)NCC(N)=O)N(C)C(=O)[C@@H]1CSSC[C@H](N)C(=O)N[C@@H](Cc2ccccc2)C(=O)N[C@@H](Cc2ccccc2)C(=O)N[C@@H](CCC(N)=O)C(=O)N[C@@H](CC(N)=O)C(=O)N1 (H-CFFQNC[NMeA]RG-NH2; disulfide 1-6),,110 nM
